Assay results reported in ChEMBL document CHEMBL1926565, “Synthesis, antiproliferative activities and telomerase inhibition evaluation of novel asymmetrical 1,2-disubstituted amidoanthraquinone derivatives” (Eur J Med Chem, 2012).
Calls of active or inactive are those of the source. The calls are words filed in the database; no cut-off is given here.

Tests used:
[1] = test system: MOLT-4; assay: Cytotoxicity against human MOLT4 cells assessed as cellular growth at 10 uM; assay type: functional
Method in brief: (§1)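 Single-dose screen run by the NCI across its 60-human-tumour-cell-line panel; growth recorded for each cell line.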

[2] = test system: NCI-H460; assay: Cytotoxicity against human NCI-H460 cells assessed as cellular growth at 10 uM; assay type: functional; method in brief: as §1
[3] = test system: HOP-62; assay: Cytotoxicity against human HOP62 cells assessed as cellular growth at 10 uM; assay type: functional; method in brief: as §1
[4] = test system: Malme-3M; assay: Cytotoxicity against human MALME-3M cells assessed as cellular growth at 10 uM; assay type: functional; method in brief: as §1
[5] = test system: HL-60(TB); assay: Cytotoxicity against human HL-60(TB) cells assessed as cellular growth at 10 uM; assay type: functional; method in brief: as §1
[6] = test system: 786-0; assay: Cytotoxicity against human 786-0 cells assessed as cellular growth at 10 uM; assay type: functional; method in brief: as §1
[7] = test system: HCT-116; assay: Cytotoxicity against human HCT116 cells assessed as cellular growth at 10 uM; assay type: functional; method in brief: as §1
[8] = test system: M14; assay: Cytotoxicity against human M14 cells assessed as cellular growth at 10 uM; assay type: functional; method in brief: as §1
[9] = test system: OVCAR-5; assay: Cytotoxicity against human OVCAR5 cells assessed as cellular growth at 10 uM; assay type: functional; method in brief: as §1
[10] = test system: A498; assay: Cytotoxicity against human A498 cells assessed as cellular growth at 10 uM; assay type: functional; method in brief: as §1
[11] = test system: PC-3; assay: Cytotoxicity against human PC3 cells assessed as cellular growth at 10 uM; assay type: functional; method in brief: as §1
[12] = target: Telomerase reverse transcriptase (Homo sapiens) (UniProt O14746); assay: Residual activity of human TERT in H1299 cells at 1 uM after 24 hrs by SEAP reporter gene assay
[13] = test system: PC-3; assay: Cytotoxicity against human PC3 cells after 48 hrs by SRB assay; assay type: functional, cell-based; settings: PC-3, 48 h
Method in brief: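 PC-3 cells grown in RPMI1640 with 10% FBS at 37 °C, 5% CO₂. Seeded in medium with 5% FBS; after 24 h, one plate fixed with 10% TCA as T₀. Compound or 0.1% DMSO vehicle added for 48 h, then TCA fixation and 0.4% SRB in 1% acetic acid. Dye solubilized in 10 mM Trizma base, absorbance read at 515 nm. IC50 is the concentration giving 50% reduction of the protein gain in controls.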

[14] = test system: OVCAR-4; assay: Cytotoxicity against human OVCAR4 cells assessed as cellular growth at 10 uM; assay type: functional; method in brief: as §1
[15] = test system: SN12C; assay: Cytotoxicity against human SN12C cells assessed as cellular growth at 10 uM; assay type: functional
[16] = test system: A549; assay: Cytotoxicity against human A549 cells assessed as cellular growth at 10 uM; assay type: functional; method in brief: as §1
[17] = test system: SF-539; assay: Cytotoxicity against human SF539 cells assessed as cellular growth at 10 uM; assay type: functional; method in brief: as §1
[18] = test system: BT-549; assay: Cytotoxicity against human BT549 cells assessed as cellular growth at 10 uM; assay type: functional; method in brief: as §1
[19] = target: Telomerase reverse transcriptase (Homo sapiens) (UniProt O14746); assay: Inhibition of telomerase activity in human H1299 cell free extract at 10 uM by modified TRAP assay
Method in brief: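 TRAP assay using total cell lysate from H1299 lung cancer cells as the telomerase source, with protein measured against BSA standards. Compounds tested at 10 µM. Controls were lysate without inhibitor (positive) and RNase A-treated extract without inhibitor (negative).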

[20] = test system: T47D; assay: Cytotoxicity against human T47D cells assessed as cellular growth at 10 uM; assay type: functional
[21] = test system: IGROV-1; assay: Cytotoxicity against human IGROV1 cells assessed as cellular growth at 10 uM; assay type: functional; method in brief: as §1
[22] = test system: NCI/ADR-RES; assay: Cytotoxicity against human NCI/ADR-RES cells assessed as cellular growth at 10 uM; assay type: functional; method in brief: as §1
[23] = test system: NCI-H322M; assay: Cytotoxicity against human NCI-H322M cells assessed as cellular growth at 10 uM; assay type: functional; method in brief: as §1
[24] = test system: KM12; assay: Cytotoxicity against human KM12 cells assessed as cellular growth at 10 uM; assay type: functional; method in brief: as §1
[25] = test system: NCI-H23; assay: Cytotoxicity against human NCI-H23 cells assessed as cellular growth at 10 uM; assay type: functional; method in brief: as §1
[26] = test system: SK-MEL-2; assay: Cytotoxicity against human SK-MEL-2 cells assessed as cellular growth at 10 uM; assay type: functional; method in brief: as §1
[27] = test system: U-251; assay: Cytotoxicity against human U251 cells assessed as cellular growth at 10 uM; assay type: functional
[28] = test system: SR; assay: Cytotoxicity against human SR cells assessed as cellular growth at 10 uM; assay type: functional
[29] = test system: SK-MEL-5; assay: Cytotoxicity against human SK-MEL-5 cells assessed as cellular growth at 10 uM; assay type: functional
[30] = test system: SK-MEL-28; assay: Cytotoxicity against human SK-MEL-28 cells assessed as cellular growth at 10 uM; assay type: functional; method in brief: as §1
[31] = test system: SF-295; assay: Cytotoxicity against human SF295 cells assessed as cellular growth at 10 uM; assay type: functional; method in brief: as §1
[32] = test system: DU-145; assay: Cytotoxicity against human DU145 cells assessed as cellular growth at 10 uM; assay type: functional; method in brief: as §1
[33] = test system: HT-29; assay: Cytotoxicity against human HT-29 cells assessed as cellular growth at 10 uM; assay type: functional; method in brief: as §1
[34] = test system: SW-620; assay: Cytotoxicity against human SW620 cells assessed as cellular growth at 10 uM; assay type: functional
[35] = Growth of human H1299 cells at 1 uM after 48 hrs by MTT assay; settings: NCI-H1299, 48 h
[36] = test system: MDA-MB-231; assay: Cytotoxicity against human MDA-MB-231 cells assessed as cellular growth at 10 uM; assay type: functional; method in brief: as §1
[37] = test system: UO-31; assay: Cytotoxicity against human UO31 cells assessed as cellular growth at 10 uM; assay type: functional
[38] = Growth of human H1299 cells at 100 uM 48 hrs by MTT assay; settings: NCI-H1299, 48 h
[39] = test system: HCT-15; assay: Cytotoxicity against human HCT15 cells assessed as cellular growth at 10 uM; assay type: functional; method in brief: as §1
[40] = test system: SNB-75; assay: Cytotoxicity against human SNB75 cells assessed as cellular growth at 10 uM; assay type: functional
[41] = test system: OVCAR-3; assay: Cytotoxicity against human OVCAR3 cells assessed as cellular growth at 10 uM; assay type: functional; method in brief: as §1
[42] = test system: UACC-62; assay: Cytotoxicity against human UACC62 cells assessed as cellular growth at 10 uM; assay type: functional
[43] = test system: TK-10; assay: Cytotoxicity against human TK10 cells assessed as cellular growth at 10 uM; assay type: functional
[44] = test system: HOP-92; assay: Cytotoxicity against human HOP92 cells assessed as cellular growth at 10 uM; assay type: functional; method in brief: as §1
[45] = Growth of human H1299 cells at 10 uM after 48 hrs by MTT assay; settings: NCI-H1299, 48 h
[46] = test system: COLO 205; assay: Cytotoxicity against human COLO205 cells assessed as cellular growth at 10 uM; assay type: functional; method in brief: as §1
[47] = test system: CCRF-CEM; assay: Cytotoxicity against human CCRF-CEM cells assessed as cellular growth at 10 uM; assay type: functional; method in brief: as §1
[48] = Cytotoxicity against human Hs 578T cells assessed as cellular growth at 10 uM; assay type: functional; method in brief: as §1
[49] = test system: HCC 2998; assay: Cytotoxicity against human HCC2998 cells assessed as cellular growth at 10 uM; assay type: functional; method in brief: as §1
[50] = test system: K562; assay: Cytotoxicity against human K562 cells assessed as cellular growth at 10 uM; assay type: functional; method in brief: as §1
[51] = test system: UACC-257; assay: Cytotoxicity against human UACC257 cells assessed as cellular growth at 10 uM; assay type: functional

Telomerase reverse transcriptase (Homo sapiens), sequence (O14746 whole entry): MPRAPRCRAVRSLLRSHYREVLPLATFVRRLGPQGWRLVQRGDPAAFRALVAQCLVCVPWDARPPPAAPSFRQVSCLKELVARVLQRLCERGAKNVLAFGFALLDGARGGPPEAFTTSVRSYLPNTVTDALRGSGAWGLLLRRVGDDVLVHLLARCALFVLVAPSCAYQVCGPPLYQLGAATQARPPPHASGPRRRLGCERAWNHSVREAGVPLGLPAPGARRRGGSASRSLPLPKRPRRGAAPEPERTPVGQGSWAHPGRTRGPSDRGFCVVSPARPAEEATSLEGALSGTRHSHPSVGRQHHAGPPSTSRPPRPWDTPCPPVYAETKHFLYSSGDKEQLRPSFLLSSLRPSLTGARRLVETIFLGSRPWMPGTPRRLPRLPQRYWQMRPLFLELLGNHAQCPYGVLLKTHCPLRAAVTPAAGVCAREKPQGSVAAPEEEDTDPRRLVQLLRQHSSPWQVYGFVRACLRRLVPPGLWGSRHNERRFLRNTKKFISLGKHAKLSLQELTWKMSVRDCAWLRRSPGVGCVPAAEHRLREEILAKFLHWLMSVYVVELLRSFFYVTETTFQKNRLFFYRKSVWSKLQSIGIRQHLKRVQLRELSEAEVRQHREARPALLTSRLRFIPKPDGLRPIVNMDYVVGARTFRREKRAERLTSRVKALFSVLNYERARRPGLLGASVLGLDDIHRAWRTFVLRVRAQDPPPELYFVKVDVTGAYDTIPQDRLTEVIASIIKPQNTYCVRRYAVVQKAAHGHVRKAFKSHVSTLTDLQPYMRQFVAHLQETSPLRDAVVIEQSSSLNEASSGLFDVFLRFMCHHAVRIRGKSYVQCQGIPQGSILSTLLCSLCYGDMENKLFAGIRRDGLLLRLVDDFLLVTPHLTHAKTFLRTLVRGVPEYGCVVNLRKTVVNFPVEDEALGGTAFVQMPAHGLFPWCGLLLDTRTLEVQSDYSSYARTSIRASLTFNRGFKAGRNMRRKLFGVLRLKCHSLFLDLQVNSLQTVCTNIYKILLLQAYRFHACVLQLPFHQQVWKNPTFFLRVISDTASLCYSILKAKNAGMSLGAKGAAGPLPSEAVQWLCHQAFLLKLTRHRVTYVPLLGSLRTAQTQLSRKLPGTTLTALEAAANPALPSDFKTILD

Structure (SMILES): Cc1ccc(C(=O)Nc2c(NC(=O)CCl)ccc3c2C(=O)c2ccccc2C3=O)cc1
- Activity [1]: -23.17%
- Activity [2]: 95.65%
- Activity [3]: -28.62%
- Activity [4]: -22.41%
- Activity [5]: -46.88%
- Activity [6]: 11.3%
- Activity [7]: -54.27%
- Activity [8]: -22.68%
- Activity [9]: 109.55%
- Activity [10]: 123.78%
- Activity [11]: 6.81%
- residual activity [12]: 109%
- IC50 [13]: 3.87 µM
- Activity [14]: 34.52%
- Activity [15]: -81.02%
- Activity [16]: -81.71%
- Activity [17]: -31.42%
- Activity [18]: 28.19%
- inhibition [19]: inactive
- Activity [20]: -49.46%
- Activity [21]: 51.41%
- Activity [22]: 72.17%
- Activity [23]: 95.05%
- Activity [24]: -19.53%
- Activity [25]: -85.89%
- Activity [26]: 52%
- Activity [27]: -44.02%
- Activity [28]: -19.84%
- Activity [29]: -98.72%
- Activity [30]: -31.94%
- Activity [31]: 79.7%
- Activity [32]: -97.56%
- Activity [33]: 3.37%
- Activity [34]: -43.27%
- growth, % of control at 1 µM [35]: 103%
- Activity [36]: 24.67%
- Activity [37]: 42.91%
- growth, % of control at 100 µM [38]: 0%
- Activity [39]: -50.22%
- Activity [40]: 6.31%
- Activity [41]: -92.86%
- Activity [42]: -67.8%
- Activity [43]: 130.52%
- Activity [44]: -68.77%
- growth, % of control at 10 µM [45]: 2%
- Activity [46]: -53.43%

Structure (SMILES): Cc1ccc(C(=O)Nc2c(NC(=O)CN3CCN(C)CC3)ccc3c2C(=O)c2ccccc2C3=O)cc1
- Activity [1]: 26.04%
- Activity [47]: 61.06%
- Activity [2]: 37.47%
- Activity [3]: 75.21%
- Activity [4]: 10.84%
- Activity [5]: -8.54%
- Activity [6]: 11.9%
- Activity [7]: 8.37%
- Activity [8]: -60.04%
- Activity [9]: 106.66%
- Activity [10]: 67.36%
- Activity [11]: 84.75%
- residual activity [12]: 78%
- IC50 [13]: 3.46 µM
- Activity [14]: 57.11%
- Activity [15]: 63.31%
- Activity [48]: 87.29%
- Activity [16]: 83.89%
- Activity [17]: 62.68%
- Activity [18]: 91.88%
- Activity [49]: 28.97%
- inhibition [19]: inactive
- Activity [20]: 52.62%
- Activity [21]: 112.2%
- Activity [22]: 66.74%
- Activity [23]: 72.6%
- Activity [24]: 44.05%
- Activity [25]: 89.52%
- Activity [26]: 123.64%
- Activity [50]: -4.52%
- Activity [27]: 22.38%
- Activity [28]: -43.7%
- Activity [29]: 41.3%
- Activity [30]: -57.56%
- Activity [31]: 89.86%
- Activity [32]: 82.12%
- Activity [33]: 3.69%
- Activity [34]: 39.17%
- growth, % of control at 1 µM [35]: 77%
- Activity [51]: -50.95%
- Activity [36]: 37%
- Activity [37]: 70.66%
- growth, % of control at 100 µM [38]: 3%
- Activity [39]: 27.47%
- Activity [40]: 82.17%
- Activity [41]: -6.15%
- Activity [42]: -20.65%
- Activity [43]: 101.93%
- Activity [44]: 90.68%
- growth, % of control at 10 µM [45]: 13%
- Activity [46]: 2.29%
